Our source for the IC50 and Activity values is ChEMBL document CHEMBL1152849, “Design, synthesis and AChE inhibitory activity of indanone and aurone derivatives” (Eur J Med Chem, 2009).

The target in one assay is T1, Acetylcholinesterase (Rattus norvegicus, UniProt P37136).
T1 sequence (P37136 whole entry): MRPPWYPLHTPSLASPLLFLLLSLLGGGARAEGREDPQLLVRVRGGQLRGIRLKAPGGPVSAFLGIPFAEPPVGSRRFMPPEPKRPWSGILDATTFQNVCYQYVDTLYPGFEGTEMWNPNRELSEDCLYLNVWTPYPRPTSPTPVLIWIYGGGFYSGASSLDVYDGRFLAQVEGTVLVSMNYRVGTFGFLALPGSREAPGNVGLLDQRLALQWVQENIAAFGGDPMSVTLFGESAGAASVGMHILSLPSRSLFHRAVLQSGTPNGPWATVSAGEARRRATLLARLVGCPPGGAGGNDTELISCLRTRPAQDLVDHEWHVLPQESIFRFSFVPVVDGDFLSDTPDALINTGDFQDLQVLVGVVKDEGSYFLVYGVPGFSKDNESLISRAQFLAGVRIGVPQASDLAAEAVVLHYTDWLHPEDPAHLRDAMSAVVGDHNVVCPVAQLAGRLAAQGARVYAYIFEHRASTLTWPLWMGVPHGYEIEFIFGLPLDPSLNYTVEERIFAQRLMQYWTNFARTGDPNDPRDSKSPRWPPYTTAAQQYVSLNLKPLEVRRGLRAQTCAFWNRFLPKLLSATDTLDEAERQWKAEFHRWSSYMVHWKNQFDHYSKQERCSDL
Description: Inhibition of AChE in rat cortex after 15 mins by modified Ellman method. A general note: In Ellman's method for cholinesterases, released thiocholine reacts with DTNB.

For a further assay, the target named is Butyrylcholinesterase (Rattus norvegicus, UniProt Q9JKC1). Nature of the assay: Inhibition of BChE in rat serum after 15 mins by modified Ellman method. The class given is cell-free.
In assay [1] the test system is Mus musculus. Description: Cognitive enhancing effect against scopolamine-induced acquisition memory deficit in mouse assessed as times of step-down at 2 mg/kg, intragastric gavage after 24 hrs by step-down passive avoidance test. In kind it is functional. The procedure, abridged:
(§1)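 Step-down passive avoidance in mice, 10 per group. In training, each mouse was placed on the platform and its latency to step down onto the grid with all four paws was recorded. It was shocked immediately on stepping down, and the session lasted 3 min. Memory was scored as step-down errors (times) and escape latency (s), each given as mean ± deviation.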

Assay [2] concerns Mus musculus. Description: Cognitive enhancing effect against scopolamine-induced acquisition memory deficit in mouse assessed as times of step-down at 5 mg/kg, intragastric gavage after 24 hrs by step-down passive avoidance test. In kind it is functional. The procedure, abridged: as §1
Assay [3] relates to Mus musculus. Description: Cognitive enhancing effect against scopolamine-induced acquisition memory deficit in mouse assessed as times of step-down at 10 mg/kg, intragastric gavage after 24 hrs by step-down passive avoidance test. The class given is functional. The procedure, abridged: as §1
The test system of assay [4] is Mus musculus. Nature of the assay: Cognitive enhancing effect against scopolamine-induced acquisition memory deficit in mouse assessed as escape latency at 2 mg/kg, intragastric gavage after 24 hrs by step-down passive avoidance test. In kind it is functional. The procedure, abridged:
as §1

Assay [5] deals with Mus musculus. Nature of the assay: Cognitive enhancing effect against scopolamine-induced acquisition memory deficit in mouse assessed as escape latency at 5 mg/kg, intragastric gavage after 24 hrs by step-down passive avoidance test. The class given is functional. The procedure, abridged:
as §1

The subject of assay [6] is Mus musculus. Description: Cognitive enhancing effect against scopolamine-induced acquisition memory deficit in mouse assessed as escape latency at 10 mg/kg, intragastric gavage after 24 hrs by step-down passive avoidance test. In kind it is functional. An outline of the steps: as §1

A word on the IC50: it is the concentration that inhibits the measured activity by half.

Chain of Butyrylcholinesterase (Q9JKC1 whole entry): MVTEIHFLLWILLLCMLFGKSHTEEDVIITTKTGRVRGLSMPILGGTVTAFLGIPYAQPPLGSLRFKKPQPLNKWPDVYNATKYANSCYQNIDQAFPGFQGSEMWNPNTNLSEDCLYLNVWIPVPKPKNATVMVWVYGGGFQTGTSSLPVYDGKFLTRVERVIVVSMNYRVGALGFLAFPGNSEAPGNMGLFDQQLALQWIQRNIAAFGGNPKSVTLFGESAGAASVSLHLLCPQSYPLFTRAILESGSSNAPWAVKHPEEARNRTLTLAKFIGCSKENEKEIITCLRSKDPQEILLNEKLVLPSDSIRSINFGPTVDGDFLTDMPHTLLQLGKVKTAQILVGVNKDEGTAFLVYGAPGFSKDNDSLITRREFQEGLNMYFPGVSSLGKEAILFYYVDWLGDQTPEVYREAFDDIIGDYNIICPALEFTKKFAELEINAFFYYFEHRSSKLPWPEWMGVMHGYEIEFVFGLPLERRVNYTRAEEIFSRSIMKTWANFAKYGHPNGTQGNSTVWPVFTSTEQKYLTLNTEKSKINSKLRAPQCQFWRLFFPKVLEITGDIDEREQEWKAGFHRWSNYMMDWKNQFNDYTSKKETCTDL

For `COc1cc2c(cc1OC)C(=O)/C(=C/c1ccc(CN3CCCC3)cc1)O2`, the IC50 on Acetylcholinesterase was 0.16 µM; against Butyrylcholinesterase it was 36.4 µM.

As for `COc1cc2c(cc1OC)C(=O)/C(=C/c1cccc(CN(C)C)c1)C2`, the IC50 was found to be 2.14 µM on Acetylcholinesterase and 89.3 µM on Butyrylcholinesterase.

As for `COc1cc2c(cc1OC)C(=O)/C(=C/c1ccc(CN(C)C)cc1)C2`, the IC50 against Acetylcholinesterase was 0.42 µM; against Butyrylcholinesterase, 315 µM.

For the compound `CCN(C)Cc1cccc(/C=C2\Cc3cc(OC)c(OC)cc3C2=O)c1`, the IC50 on Acetylcholinesterase came to 0.49 µM; against Butyrylcholinesterase it was 36.8 µM.

On to `CCN(C)Cc1ccc(/C=C2\Cc3cc(OC)c(OC)cc3C2=O)cc1`, for which the IC50 was determined as 0.27 µM against Acetylcholinesterase and 20.1 µM against Butyrylcholinesterase.

For the compound `CCN(C)Cc1cccc(/C=C2\Oc3cc(OC)c(OC)cc3C2=O)c1`, the IC50 is 0.7 µM against Acetylcholinesterase and 23.6 µM against Butyrylcholinesterase.

For the compound `CCN(CC)Cc1ccc(/C=C2\Oc3cc(OC)c(OC)cc3C2=O)cc1`, the IC50 was 0.14 µM against Acetylcholinesterase and 47.9 µM at Butyrylcholinesterase.

On to `CCN(CC)Cc1ccc(/C=C2\Cc3cc(OC)c(OC)cc3C2=O)cc1`, for which the results for the IC50 against Acetylcholinesterase and against Butyrylcholinesterase were 0.035 µM and 82 µM, respectively. Besides, the Activity with Mus musculus [1] worked out at 2.67; in the assay with Mus musculus [2], 2; with Mus musculus [3] it was 1.6; with Mus musculus [4], 47 s; in the assay on Mus musculus [5] it was 55 s; with Mus musculus [6], 60 s.

Regarding `COc1cc2c(cc1OC)C(=O)/C(=C/c1cccc(CN3CCCC3)c1)C2`, the results for the IC50 at Acetylcholinesterase and against Butyrylcholinesterase were 0.24 µM and 41.6 µM, respectively.

With `COc1cc2c(cc1OC)C(=O)/C(=C/c1ccc(CN3CCCC3)cc1)C2`, the results for the IC50 against Acetylcholinesterase and against Butyrylcholinesterase were 0.045 µM and 26.6 µM, respectively.

In the case of `COc1cc2c(cc1OC)C(=O)C(Cc1cccc(CN3CCCCC3)c1)C2` (stereo not drawn), the half-maximal inhibitory concentration (IC50) at Acetylcholinesterase came out at 0.66 µM; against Butyrylcholinesterase, 70.4 µM.

With `CCN(C)Cc1cccc(CC2Oc3cc(OC)c(OC)cc3C2=O)c1` (stereo not drawn), the values for the IC50 on Acetylcholinesterase and against Butyrylcholinesterase were 1.54 µM and 25.9 µM, respectively.

For the compound `CCN(CC)Cc1cccc(CC2Cc3cc(OC)c(OC)cc3C2=O)c1` (stereo not drawn), the IC50 on Acetylcholinesterase amounted to 1.48 µM; on Butyrylcholinesterase, 32 µM.

Regarding `CCN(CC)Cc1ccc(CC2Cc3cc(OC)c(OC)cc3C2=O)cc1` (stereo not drawn), the IC50 against Acetylcholinesterase was 0.29 µM; against Butyrylcholinesterase, 11.7 µM.

Consider `COc1cc2c(cc1OC)C(=O)C(Cc1cccc(CN3CCCCC3)c1)O2` (stereo not drawn), for which the IC50 is 0.24 µM against Acetylcholinesterase and 98.1 µM against Butyrylcholinesterase.

For the compound `CCN(CC)Cc1cccc(CC2Oc3cc(OC)c(OC)cc3C2=O)c1` (stereo not drawn), the figures for the IC50 against Acetylcholinesterase and against Butyrylcholinesterase were 1.07 µM and 38.2 µM, respectively.

As to `CCN(CC)Cc1ccc(CC2Oc3cc(OC)c(OC)cc3C2=O)cc1` (stereo not drawn), the IC50 stood at 0.44 µM on Acetylcholinesterase and 16.4 µM at Butyrylcholinesterase.

Turning to `COc1cc2c(cc1OC)C(=O)C(Cc1cccc(CN3CCCC3)c1)C2` (stereo not drawn), the IC50 was determined as 2.58 µM against Acetylcholinesterase and 42.2 µM on Butyrylcholinesterase.

Consider `COc1cc2c(cc1OC)C(=O)C(Cc1ccc(CN3CCCC3)cc1)C2` (stereo not drawn), for which the IC50 against Acetylcholinesterase came to 0.15 µM; at Butyrylcholinesterase it was 33.2 µM.

On to `CCN(C)Cc1ccc(CC2Cc3cc(OC)c(OC)cc3C2=O)cc1` (stereo not drawn), for which the figures for the IC50 at Acetylcholinesterase and against Butyrylcholinesterase were 0.38 µM and 34.5 µM, respectively.

Regarding `COc1cc2c(cc1OC)C(=O)C(Cc1cccc(CN(C)C)c1)C2` (stereo not drawn), the IC50 against Acetylcholinesterase was 3.74 µM; at Butyrylcholinesterase, 25.2 µM.

As to `COc1cc2c(cc1OC)C(=O)C(Cc1ccc(CN(C)C)cc1)C2` (stereo not drawn), the IC50 against Butyrylcholinesterase amounted to 40.7 µM.

As for `COc1cc2c(cc1OC)C(=O)/C(=C/c1cccc(CN3CCCCC3)c1)C2`, the IC50 at Acetylcholinesterase was found to be 0.16 µM; against Butyrylcholinesterase, 55.2 µM.

Regarding `COc1cc2c(cc1OC)C(=O)/C(=C/c1cccc(CN3CCCCC3)c1)O2`, the IC50 was found to be 0.082 µM on Acetylcholinesterase and 45 µM on Butyrylcholinesterase.

Consider `CCN(CC)Cc1cccc(/C=C2\Oc3cc(OC)c(OC)cc3C2=O)c1`, for which the IC50 was 1.18 µM at Acetylcholinesterase and 65.1 µM against Butyrylcholinesterase.

As to `COc1cc2c(cc1OC)C(=O)/C(=C/c1ccc(CN3CCCCC3)cc1)C2`, the IC50 on Acetylcholinesterase was 0.1 µM; at Butyrylcholinesterase it was 84.6 µM.

With `COc1cc2c(cc1OC)C(=O)C(Cc1ccc(CN3CCCC3)cc1)O2` (stereo not drawn), the IC50 at Acetylcholinesterase worked out at 0.62 µM; on Butyrylcholinesterase, 49.8 µM.

With `COc1cc2c(cc1OC)C(=O)C(Cc1cccc(CN3CCCC3)c1)O2` (stereo not drawn), the IC50 at Acetylcholinesterase was 7.02 µM; against Butyrylcholinesterase, 57.6 µM.

Turning to `COc1cc2c(cc1OC)C(=O)C(Cc1ccc(CN3CCCCC3)cc1)C2` (stereo not drawn), the IC50 stood at 0.12 µM against Acetylcholinesterase and 48.3 µM at Butyrylcholinesterase.

Regarding `CCN(C)Cc1cccc(CC2Cc3cc(OC)c(OC)cc3C2=O)c1` (stereo not drawn), the IC50 on Acetylcholinesterase stood at 0.69 µM; at Butyrylcholinesterase it was 18.5 µM.

With `CCN(CC)Cc1cccc(/C=C2\Cc3cc(OC)c(OC)cc3C2=O)c1`, the values for the IC50 on Acetylcholinesterase and against Butyrylcholinesterase were 0.44 µM and 71 µM, respectively.

As for `COc1cc2c(cc1OC)C(=O)/C(=C/c1cccc(CN3CCCC3)c1)O2`, the values for the IC50 against Acetylcholinesterase and at Butyrylcholinesterase were 0.29 µM and 72 µM, respectively.

As to `COc1cc2c(cc1OC)C(=O)C(CC1CCN(Cc3ccccc3)CC1)C2` (stereo not drawn) [DONEPEZIL], the Activity came out at 1.9 in the assay on Mus musculus [1] and 75 s with Mus musculus [4].

In the case of `CCN(C)C(=O)Oc1cccc([C@H](C)N(C)C)c1` [RIVASTIGMINE], the figures for the Activity with Mus musculus [1] and in the assay with Mus musculus [4] were 2 and 73 s, respectively.
